Rows were chosen to be rich in hits. Some 0.85% of all compounds tested hit in one or more screens of this group.
V1R ag counter: agonists of human V1a receptor, primary screen, counter-screen for OXTR agonist project, fluorescence, CHO-V1R cells | 0.25% of 320,000 active | activation, % at 3 µM | Vasopressin V1a receptor (Homo sapiens), P37288 | AID 2797, 2010 | Fluo-8 calcium fluorescence, agonist mode; 0% DMSO, 100% 3 nM vasopressin;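 active means activation above the mean activation of all tested compounds plus 3 SD, per screening run, cut at about 20% in these data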;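 further: signal is peak over basal fluorescence ratio across a 100 second FLIPR read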
zfTRPN1 agonist: zebrafish TRPN1 channel agonists, primary screen, cell-based, HEK293, calcium fluorescence | AID 1424, 2008 | activation, % at 3 µM | transient receptor potential cation channel N1 (TRPN1/NompC), Danio rerio | HEK293 zebrafish TRPN1-YFP, Fluo-8 calcium fluorescence; 100% = response to 87 µM carbachol | 0.18% of 220,000 active;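 active means activation above its plate's cutoff, the mean activation of test wells on that plate plus 3 SD, cut at about 19% in these data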;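 further: 0% = DMSO alone and 100% = 87 µM carbachol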
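Material – zebrafish TRPN1-YFP in HEK293 cells · Doses – 3 µM single point · Schedule – dye 1 h 37 °C plus 30 min RT · Signal – Fluo-8 calcium fluorescence, excitation 470-495 nm, emission 515-575 nm · Read-out – % activation versus carbachol response · Control set – carbachol high, DMSO low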
OXTR potentiate: human OXTR potentiators, primary screen, fluorescence, CHO-OTR cells, Fluo-8 calcium; Oxytocin receptor (Homo sapiens), P30559; Fluo-8 calcium fluorescence, potentiator mode; 0% = oxytocin EC15, 100% = EC100; activation, % at 3 µM; 0.061% of 320,000 active;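 active means activation above that plate's cutoff, the mean activation of tested compounds plus 3 SD, cut at about 6.6% in these data, passing the limit was not always enough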;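 further: 100% uses oxytocin at 75 nM as the full agonist control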
Target sequence (P30559 whole entry, looked up): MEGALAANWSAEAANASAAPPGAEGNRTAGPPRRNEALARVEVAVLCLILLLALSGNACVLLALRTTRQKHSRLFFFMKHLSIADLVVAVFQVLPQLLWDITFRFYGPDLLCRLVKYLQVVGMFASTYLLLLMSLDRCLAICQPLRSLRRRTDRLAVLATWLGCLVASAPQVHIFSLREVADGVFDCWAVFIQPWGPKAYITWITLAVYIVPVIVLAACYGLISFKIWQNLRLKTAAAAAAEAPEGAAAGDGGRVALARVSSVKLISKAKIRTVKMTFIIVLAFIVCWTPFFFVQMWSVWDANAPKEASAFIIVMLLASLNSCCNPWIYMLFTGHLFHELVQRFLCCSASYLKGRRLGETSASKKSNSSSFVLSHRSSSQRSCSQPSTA
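Material: CHO-OTR cells, human receptor; compound dosing: single dose, 3.0 µM nominal final compound concentration; schedule: 6 min compound pre-incubation at room temperature, 100 s kinetic read; measured by: kinetic Fluo-8 calcium fluorescence; read-out basis: % activation vs EC15 and EC100 oxytocin; controls: EC15 oxytocin alone as 0%, 75 nM oxytocin as 100%; replicates: singlicate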
CRFBP-R2 agonist: agonists of CRF-BP/CRF-R2 complex, primary screen, cell-based, HEK293, calcium dye fluorescence, uHTS. CRF-binding protein / CRF receptor 2 complex (human). calcium dye fluorescence (FLIPR); percent of saturating CRF peptide response. activation, % at 13.2 µM. 0.46% of 350,000 active. AID 588473, 2011;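 active means activation of at least 50%, plus an integration ratio under a set limit after plate pattern correction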;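 further: plate controls were neutral control wells without compound for no effect and CRF at EC100 for full effect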
OXTR ag: human OXTR agonists, primary screen, fluorescence, CHO-OTR cells, Fluo-8 calcium; Fluo-8 calcium fluorescence; normalized: DMSO 0%, oxytocin 100%; activation, % at 3 µM; 0.32% of 320,000 active; AID 2435, 2010;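 active means activation above the mean of all tested compounds plus 3 SD, cutoff set per screening run, cut at about 20% in these data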;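 further: peak over basal fluorescence ratio from a 100 s FLIPR kinetic read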
TRPML3 ag: human TRPML3 channel agonists, primary screen, cell-based, HEK293 TRPML3-YFP, Fluo-8 calcium fluorescence, 3 µM. Mucolipin-3 (Homo sapiens), Q8TDD5. 100% = the carbachol control signal. activation, % at 3 µM. 0.29% of 220,000 active. AID 1448, 2008;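 active means activation above its plate's cutoff, the mean activation of the plate's test wells plus 3 SD, cut at about 12% in these data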;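 further: 0% = DMSO only wells and 100% = carbachol wells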
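Test system – HEK293 line with stable expression of human TRPML3-YFP channel · Control set – carbachol 87 µM final as high control (100%), DMSO as low control (0%) · Signal – Fluo-8 calcium dye fluorescence, ex 470-495, em 515-575 nm · Incubation – 1-h 37 °C dye load, 5-s basal, 120-s post-compound reads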
* marks the source's active call; other numbers are inactive results; · = no result shown.

SMILES | V1R ag counter | zfTRPN1 agonist | OXTR potentiate | CRFBP-R2 agonist | OXTR ag | TRPML3 ag
CCN1CCCC1CNC(=O)C(=O)Nc1ccccc1 (configuration not stated) | 0.7 | -0.1 | -2.8 | -1.1 | 1.7 | 0.0
O=C(Nc1cccc([N+](=O)[O-])c1)Nc1cccs1 | 9.6 | 19.7* | -38.3 | 14.8 | 17.1 | 13.3*
O=C1CSCN1c1ccc(Cl)cc1 | -1.1 | -0.9 | 8.9 | 1.3 | 0.5 | 0.8
CC(=O)N1c2ccc(S(=O)(=O)N(C)CC(=O)NC3CCCCC3C)cc2CC1C (configuration not stated) | 0.3 | · | -9.1 | -0.7 | -0.4 | ·
COc1ccc([C@H]2C(C(=O)O)=C[C@@H](C(C)(C)C)N2S(=O)(=O)c2ccc(C)cc2)cc1OC | 0.4 | · | 2.0 | 1.6 | 1.1 | ·
CC(=O)Nc1ccc(S(=O)(=O)N(C)CC(=O)N/N=C/c2cccs2)cc1 | -0.1 | · | -8.2 | -0.5 | -0.2 | ·
CC(C)(C)c1cc(CCC(=O)NNC(=S)NC(=O)c2ccccc2)cc(C(C)(C)C)c1O | 30.7* | 0.4 | -19.2 | 157.6* | 57.7* | 0.5
CCOC(=O)CSC1=N/C(=C\c2ccc(OC)c(OC)c2)C(=O)N1C | 0.5 | -0.4 | -5.9 | -2.8 | 0.4 | 0.0
CN(C)/C=N/c1nccc(-c2cccs2)n1 | -0.7 | 0.8 | -10.5 | 54.1* | 0.6 | 0.7
CC(=O)NC(=S)NNC(=O)CCc1ccccc1 | 0.1 | -1.7 | -8.6 | 29.5 | 0.3 | 0.9
CC(=O)c1ccc(NC(=S)NC(=O)Cc2ccc(Cl)cc2)cc1 | 5.5 | · | -3.7 | 75.5* | 6.5 | ·
CC(C(=O)Nc1cc(Cl)cc(Cl)c1)N1CCCC1 (configuration not stated) | 1.9 | · | -11.1 | 4.5 | 3.8 | ·
COc1cc(/C=C/C(=O)OCC(=O)Nc2ccc(S(N)(=O)=O)cc2)ccc1O | -0.1 | -0.2 | -0.9 | -1.6 | 0.1 | 1.4
Cc1ccc(CSC(Nc2ccc(F)cc2)=C(C#N)C#N)cc1 | 8.8 | 25.3* | -6.4 | 51.0* | 8.8 | 14.9*
CC1(C)CC(=O)C(C2C3=C(CC(C)(C)CC3=O)Oc3c(Br)cc(Br)cc32)=C(O)C1 (configuration not stated) | 4.3 | · | -16.4 | 82.4* | -0.6 | ·
Cc1ccc(-n2c3nc(=O)[nH]c(=O)c-3cc3cc([N+](=O)[O-])ccc32)cc1C | 0.9 | 1.0 | -3.6 | 57.7* | -0.1 | 1.4
COc1ccc(CCNC(=O)c2cccc(C(=O)NCCc3ccc(OC)cc3)n2)cc1 | 0.6 | · | -4.2 | -0.8 | -3.6 | ·
CCCCCCc1cc2cc(S(=O)(=O)c3ccc(F)cc3)c(=O)oc2cc1O | 11.7 | 0.1 | -12.9 | 54.2* | 12.2 | 1.2
Cc1ccccc1-n1c(O)c(/C=C/C=Nc2ccccc2)c(=O)[nH]c1=O | 29.7* | 13.3 | -15.1 | 81.4* | 47.2* | 9.3
CCOc1ccc(NC(=O)CN(C)C(=O)C(C)N2C(=O)c3ccccc3C2=O)cc1OCC (configuration not stated) | 0.0 | · | -2.2 | 2.1 | -0.9 | ·
CCCCCn1nc(C)c(/C=N/NC(=O)c2ccoc2C)c1C | 0.5 | -0.3 | -5.5 | 0.4 | 2.0 | 0.6
CCN(CC)c1ccc2cc(S(=O)(=O)c3ccc(C)cc3)c(=O)oc2c1 | 0.5 | 0.7 | -7.5 | 147.1* | -1.4 | -0.3
O=C(Nc1cc(S(=O)(=O)N2CCCCC2)ccc1O)c1ccccc1NS(=O)(=O)c1ccc(F)cc1 | -0.5 | 1.1 | -9.9 | 71.5* | -2.3 | 1.1
CC(C)Cc1ccc(C(C)C(=O)Nc2nccs2)cc1 (configuration not stated) | 28.6* | 11.8 | -13.6 | 30.4 | 31.9* | 11.0
COc1ccc(S(=O)(=O)Nc2ccc(S(=O)(=O)N3CCCCC3)cc2)cc1 | 23.8* | -0.1 | -25.6 | 7.9 | 21.1* | 0.4
